Screening data (PubChem)
The list is not random: actives were taken first. Their share in the collection is about 5.9%.
T cruzi growth – T. cruzi intracellular proliferation inhibitors, primary screen, cell-based, beta-gal Tulahuen parasites, NIH3T3 host, luminescence | 5.9% of 77,000 active | inhibition, % at 8.34 µM | T. cruzi beta-gal in NIH3T3, GalScreen luminescence, 90 h;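 active means mean inhibition above about 93%, with at least 55% of replicates each passing it, limit read from the data, passing the limit was not always enough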
IDH1 mut inh – inhibitors of IDH1 R132H reductase, primary screen, biochemical, plate reader, single point; Isocitrate dehydrogenase [NADP] cytoplasmic (Homo sapiens), O75874; diaphorase/resazurin fluorescence, 60 min; inhibition, % at 10 µM; 0.18% of 70,000 active; AID 624101, 2012; in the data active means inhibition above about 34%;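 further: 0% = DMSO and 100% = no enzyme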
Target sequence (O75874 whole entry R132H): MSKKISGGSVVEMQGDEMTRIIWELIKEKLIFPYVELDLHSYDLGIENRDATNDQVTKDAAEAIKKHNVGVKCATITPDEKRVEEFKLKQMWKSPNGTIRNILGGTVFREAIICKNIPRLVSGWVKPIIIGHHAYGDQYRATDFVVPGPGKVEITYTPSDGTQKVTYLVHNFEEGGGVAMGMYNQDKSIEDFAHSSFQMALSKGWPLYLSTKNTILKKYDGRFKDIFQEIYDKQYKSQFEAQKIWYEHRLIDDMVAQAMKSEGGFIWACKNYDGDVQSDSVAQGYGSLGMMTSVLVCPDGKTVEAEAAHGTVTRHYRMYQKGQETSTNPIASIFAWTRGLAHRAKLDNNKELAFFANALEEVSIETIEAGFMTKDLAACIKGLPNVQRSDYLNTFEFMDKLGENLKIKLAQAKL
Pf Dd2 inh – P. falciparum Dd2 growth inhibitors, primary screen, SYBR Green fluorescence, single dose replicates; 72 h; stronger effect = lower value; activity change, % at 10 µM; 2.3% of 94,000 active; AID 1159554, 2015; in the data active means activity change below about -80%
KDM4C inh – inhibitors of GASC-1 (KDM4C) histone demethylase, primary screen, biochemical, single concentration HTS; GST-KDM4C 2-372, H3K9me3 peptide, LANCE TR-FRET; inhibition, % at 12.5 µM; 0.15% of 96,000 active; AID 720574, 2013;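 active means mean replicate inhibition above about 25%, with at least 55% of replicates also reaching it, limit read from the data, passing the limit was not always enough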
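Material: GST-tagged GASC-1 (JMJD2C) catalytic fragment, aa 2-372. Input: enzyme final amount 10 nM. Medium: HEPES buffer, pH 7.5, plus ascorbate. Reagent: H3K9me3 peptide substrate, Fe(II), 2-oxoglutarate. Doses: single dose. Times: reaction 30 min RT, detection step 1 h RT. Measured by: LANCE TR-FRET. Evaluation: Fall in 671/618 emission ratio as inhibition.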
* marks the source's active call; other numbers are inactive results; · = not tested or not shown.

SMILES	T cruzi growth	IDH1 mut inh	Pf Dd2 inh	KDM4C inh
C[C@@H]1CN([C@@H](C)CO)C(=O)c2cccc(NC(=O)Nc3ccccc3)c2O[C@@H]1CN(C)C(=O)Nc1ccc2c(c1)OCO2	-3	-1	-85*	0
CO[C@@H]1CN(C)C(=O)c2cc(NC(=O)c3ccc(-c4ccccc4)cc3)ccc2OC[C@H](C)NC[C@@H]1C	·	0	-76	-1
CC1=Nc2ccc(C)cc2/C1=C\c1c(N)n2nc(S(=O)(=O)CC(C)C)sc2nc1=O	·	-5	·	·
COc1ccc(CN(C)C[C@@H]2Oc3c(NC(=O)c4ccc(-c5nccs5)cc4)cccc3C(=O)N([C@@H](C)CO)C[C@H]2C)cc1	8	-3	-90*	·
C[C@H](CO)N1C[C@H](C)[C@@H](CN(C)C(=O)Nc2ccc3c(c2)OCO3)Oc2cc(C#Cc3cccnc3)ccc2S1(=O)=O	93	·	-47	-2
COc1ccc(OC)c(-c2cc(C(=O)NCCc3ccccc3OC)c3ccccc3n2)c1	·	0	·	·
C[C@H](CO)N1C[C@H](C)[C@H](CN(C)S(=O)(=O)c2cccc(F)c2)OCc2ccccc2-c2c(n(C)c3ccccc23)C1=O	·	·	-91*	·
C[C@H]1CN([C@@H](C)CO)C(=O)c2c(c3ccccc3n2C)-c2ccccc2CO[C@H]1CN(C)Cc1ccccc1C(F)(F)F	·	·	-69	0
C[C@@H]1CCCCO[C@@H](CN(C)C(=O)Nc2cccc3ccccc23)[C@H](C)CN([C@@H](C)CO)C(=O)c2cc(NC(=O)Cc3ccccc3)ccc2O1	95	2	-81*	-5
COc1ccc2c3c([nH]c2c1)[C@@H](CO)N(C(=O)Nc1ccc(F)cc1)CC31CN(Cc2cc(F)ccc2F)C1	·	·	-87*	4
COc1ccc(S(=O)(=O)N(C)C[C@H]2OCCCC[C@H](C)Oc3ccc(NC(=O)Nc4ccc(F)cc4)cc3C(=O)N([C@H](C)CO)C[C@H]2C)cc1	44	0	-81*	-2
C[C@H](CO)N1C[C@H](C)[C@H](CN(C)C(=O)Cc2ccncc2)Oc2cc(C#Cc3ccccc3F)ccc2S1(=O)=O	·	-1	-68	-4
O=C(N/N=C/c1ccc(OCc2ccccc2)cc1O)c1ccccc1O	·	0	·	·
C[C@@H]1CCCCO[C@@H](CN(C)C(=O)Nc2ccc(F)cc2)[C@@H](C)CN([C@@H](C)CO)C(=O)c2cc(NC(=O)Nc3ccc(C(F)(F)F)cc3)ccc2O1	·	1	-88*	0
Cc1ccccc1S(=O)(=O)N1CC(=O)N2[C@H](C1)[C@@H](c1ccc(C#Cc3ccccc3)cc1)[C@@H]2CO	·	·	-82*	-2
Cn1nnnc1SCC(=O)Nc1ncccn1	·	0	·	·
CN(C)C(=O)C[C@@H]1C[C@@H]2c3cc(NC(=O)Nc4ccccc4)ccc3O[C@@H]2[C@@H](CO)O1	-10	73*	-50	32*
C[C@H]1CN([C@@H](C)CO)C(=O)c2cccc(NC(=O)CCCCCC(=O)Nc3ccccc3N)c2O[C@@H]1CN(C)C(=O)Nc1ccc(C(F)(F)F)cc1	·	0	-82*	2
C[C@@H]1CN([C@@H](C)CO)C(=O)c2ccccc2-c2ccccc2CO[C@H]1CN(C)Cc1ccccc1C(F)(F)F	·	·	-90*	-2
Cc1cc(C)c(OCC(=O)Nc2ncc(I)cc2C)c(Cl)c1	·	0	·	·
COC(=O)c1cc(OC)c(OC)cc1NC(=O)C1c2ccccc2Oc2ccccc21	·	1	·	·
COc1ccccc1NC(=O)N1CCCCN2[C@H](CO)[C@H](c3ccc(-c4cccc(C)c4)cc3)[C@H]2C1	75	·	-86*	-1
CC(C)CC#Cc1ccc2c(c1)O[C@@H](CN(C)Cc1ccc3c(c1)OCO3)[C@H](C)CN([C@@H](C)CO)S2(=O)=O	72	-1	-81*	·
